From ChEMBL document CHEMBL3632546 (Eur J Med Chem, 2015) come the findings set out here.

Experiment [1] concerns the target T1, Renin (Homo sapiens, UniProt P00797).
T1 sequence (P00797 whole entry): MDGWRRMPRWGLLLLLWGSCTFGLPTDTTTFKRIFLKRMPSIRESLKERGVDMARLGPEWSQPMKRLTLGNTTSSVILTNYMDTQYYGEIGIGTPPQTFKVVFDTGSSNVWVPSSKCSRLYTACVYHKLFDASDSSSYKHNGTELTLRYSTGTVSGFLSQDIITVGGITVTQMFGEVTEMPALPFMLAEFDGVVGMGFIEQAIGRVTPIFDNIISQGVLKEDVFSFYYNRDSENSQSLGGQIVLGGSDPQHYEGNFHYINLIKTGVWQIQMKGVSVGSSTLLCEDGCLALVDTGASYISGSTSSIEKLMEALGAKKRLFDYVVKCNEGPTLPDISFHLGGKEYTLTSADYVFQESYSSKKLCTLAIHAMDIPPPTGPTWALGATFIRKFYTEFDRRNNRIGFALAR
Briefly: Inhibition of human recombinant renin preincubated for 30 mins followed by substrate addition measured after 15 mins by fluorescence analysis. The method in brief:
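Fluorogenic renin kit (Ex/Em 490/520 nm). Reaction started with pre-warmed renin substrate (20 µM solution) and run 15 min at 37 °C. RFU read with substrate-only wells as background. Vehicle, buffer and peptide inhibitor (10 µM solution) controls included.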

Experiment [2] concerns Mus musculus. As to the kind of experiment: Antihypersensitive activity in double transgenic hypertensive mouse harboring human angiotensinogen and human renin genes assessed as reduction of mean arterial blood pressure at 8.5 umol/kg, po monitored 24 hrs post dose. Type of experiment: functional, organism-based.
Experiment [3] concerns the target T2, Cathepsin E (Homo sapiens) (UniProt P14091).
T2 sequence (whole entry): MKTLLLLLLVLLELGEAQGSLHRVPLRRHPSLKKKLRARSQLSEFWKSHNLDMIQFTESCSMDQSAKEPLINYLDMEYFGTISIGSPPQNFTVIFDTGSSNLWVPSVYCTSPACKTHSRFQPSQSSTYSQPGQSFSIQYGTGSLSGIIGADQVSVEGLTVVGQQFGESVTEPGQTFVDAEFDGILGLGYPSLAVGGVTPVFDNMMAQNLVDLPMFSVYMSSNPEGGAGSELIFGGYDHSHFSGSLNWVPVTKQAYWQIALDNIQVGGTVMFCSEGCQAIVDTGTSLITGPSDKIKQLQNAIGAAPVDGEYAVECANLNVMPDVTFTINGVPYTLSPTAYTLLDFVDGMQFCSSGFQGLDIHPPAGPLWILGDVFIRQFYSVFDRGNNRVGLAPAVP
As to the kind of experiment: Inhibition of human recombinant cathepsin E preincubated for 30 mins followed by substrate addition measured after 15 mins by fluorescence analysis.

Experiment [4] relates to Mus musculus. Briefly: Antihypersensitive activity in po dosed double transgenic hypertensive mouse harboring human angiotensinogen and human renin genes assessed as reduction of mean arterial blood pressure monitored 24 hrs post dose. Type of experiment: functional, organism-based.
Experiment [5] concerns Mus musculus. As to the kind of experiment: Antihypersensitive activity in double transgenic hypertensive mouse harboring human angiotensinogen and human renin genes assessed as reduction of mean arterial blood pressure at 17 to 34 umol/kg, po monitored 24 hrs post dose. Type of experiment: functional, organism-based.
Experiment [6] deals with Mus musculus. As to the kind of experiment: Antihypersensitive activity in po dosed double transgenic hypertensive mouse harboring human angiotensinogen and human renin genes assessed as maximum reduction of mean arterial blood pressure monitored 24 hrs post dose. Type of experiment: functional.
The subject of experiment [7] is Mus musculus. As to the kind of experiment: Antihypersensitive activity in po dosed double transgenic hypertensive mouse harboring human angiotensinogen and human renin genes assessed as time duration for sustained reduction of mean arterial blood pressure monitored 24 hrs post dose. Type of experiment: functional.
Experiment [8] addresses Cathepsin D (Homo sapiens) (UniProt P07339). As to the kind of experiment: Inhibition of human recombinant cathepsin D preincubated for 30 mins followed by substrate addition measured after 15 mins by fluorescence analysis.

Active and inactive are the calls of the source. The rule behind the calls is not given here.

Sequence of Cathepsin D (Homo sapiens) (P07339 65-162 limits assumed): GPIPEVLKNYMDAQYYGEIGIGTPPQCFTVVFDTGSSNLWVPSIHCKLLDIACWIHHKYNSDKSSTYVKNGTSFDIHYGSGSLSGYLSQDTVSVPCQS
Sequence of Cathepsin D (Homo sapiens) (P07339 169-412 limits assumed): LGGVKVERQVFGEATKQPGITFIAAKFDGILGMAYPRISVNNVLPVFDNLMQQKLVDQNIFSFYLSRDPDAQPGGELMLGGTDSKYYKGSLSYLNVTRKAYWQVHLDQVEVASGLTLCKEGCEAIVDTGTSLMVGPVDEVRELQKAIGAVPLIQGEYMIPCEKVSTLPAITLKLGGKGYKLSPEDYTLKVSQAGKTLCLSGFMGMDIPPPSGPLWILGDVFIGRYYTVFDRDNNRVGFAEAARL

In the case of `CCCCCCc1cn(CC(C)(C)CNC(=O)[C@@H](C[C@H](O)[C@@H](N)C[C@H](Cc2ccc(OC)c(OCCCOC)c2)C(C)C)C(C)C)nn1`, in experiment [1], the IC50 turned out to be 17.1 nM.

As for `COCCCOc1cc(C[C@@H](C[C@H](N)[C@@H](O)C[C@H](C(=O)N[C@H](C)c2ccc(Br)cc2)C(C)C)C(C)C)ccc1OC`, the IC50 in experiment [1] is 33.7 nM.

As for `COCCCOc1cc(C[C@@H](C[C@H](N)[C@@H](O)C[C@H](C(=O)N[C@@H](C)c2ccc(Cl)cc2)C(C)C)C(C)C)ccc1OC`, the 50% inhibitory concentration (IC50) in experiment [1] worked out at 15.2 nM.

Turning to `COCCCOc1cc(C[C@@H](C[C@H](N)[C@@H](O)C[C@H](C(=O)N[C@@H](C)c2ccc(Br)cc2)C(C)C)C(C)C)ccc1OC`, the IC50 in experiment [1] turned out to be 20.9 nM.

As for `COCCCOc1cc(C[C@@H](C[C@H](N)[C@@H](O)C[C@H](C(=O)NCC(C)(C)Cn2cc(-c3ccc(C)cc3)nn2)C(C)C)C(C)C)ccc1OC`, the IC50 in experiment [1] was 13.1 nM.

`COCCCOc1cc(C[C@@H](C[C@H](N)[C@@H](O)C[C@H](C(=O)NCC(C)(C)CCN2CCOCC2)C(C)C)C(C)C)ccc1OC`: the half-maximal inhibitory concentration (IC50) in experiment [1] came to 1.8 nM.

`COCCCOc1cc(C[C@@H](C[C@H](N)[C@@H](O)C[C@H](C(=O)N[C@H](C)c2ccc(Cl)cc2)C(C)C)C(C)C)ccc1OC`: the concentration for half-maximal inhibition (IC50) in experiment [1] is 30 nM.

For `COCCCOc1cc(C[C@@H](C[C@H](N)[C@@H](O)C[C@H](C(=O)NCCc2ccc3c(c2)OCO3)C(C)C)C(C)C)ccc1OC`, the half-maximal inhibitory concentration (IC50) in experiment [1] came to 11 nM.

For the compound `COCCCOc1cc(C[C@@H](C[C@H](N)[C@@H](O)C[C@H](C(=O)NCC(C)(C)Cn2cc(C3CC3)nn2)C(C)C)C(C)C)ccc1OC`, the IC50 in experiment [1] stood at 1.6 nM.

For `COCCCOc1cc(C[C@@H](C[C@H](N)[C@@H](O)C[C@H](C(=O)NCC(C)(C)Cn2cc(CN(C)C)nn2)C(C)C)C(C)C)ccc1OC`, the 50% inhibitory concentration (IC50) in experiment [1] was determined as 1.9 nM.

As to `COCCCOc1cc(C[C@@H](C[C@H](N)[C@@H](O)C[C@H](C(=O)NCC(C)(C)Cn2cc(C(C)O)nn2)C(C)C)C(C)C)ccc1OC` (stereo partly drawn), the IC50 in experiment [1] amounted to 1.1 nM.

Turning to `COCCCOc1cc(C[C@@H](C[C@H](N)[C@@H](O)C[C@H](C(=O)NCC(C)(C)Cn2cc(CN(C(C)C)C(C)C)nn2)C(C)C)C(C)C)ccc1OC`, the half-inhibitory concentration (IC50) in experiment [1] came out at 2.7 nM.

As for `COCCCOc1cc(C[C@@H](C[C@H](N)[C@@H](O)C[C@H](C(=O)NCC(C)(C)Cn2cc(CN3CCCCC3)nn2)C(C)C)C(C)C)ccc1OC`, the IC50 in experiment [1] was determined as 1 nM.

Consider `COCCCOc1cc(C[C@@H](C[C@H](N)[C@@H](O)C[C@H](C(=O)NCC(C)(C)Cn2ccnn2)C(C)C)C(C)C)ccc1OC`, for which, in experiment [1], the 50% inhibitory concentration (IC50) was 2 nM.

On to `COCCCOc1cc(C[C@@H](C[C@H](N)[C@@H](O)C[C@H](C(=O)NCCc2ccccc2Cl)C(C)C)C(C)C)ccc1OC`, for which the IC50 in experiment [1] worked out at 27.7 nM.

Take `COCCCOc1cc(C[C@@H](C[C@H](N)[C@@H](O)C[C@H](C(=O)NCC(C)(C)Cn2cc(-c3ccccn3)nn2)C(C)C)C(C)C)ccc1OC`: the IC50 in experiment [1] came out at 1.5 nM.

For `COCCCOc1cc(C[C@@H](C[C@H](N)[C@@H](O)C[C@H](C(=O)NCC(C)(C)CC2CCCCC2)C(C)C)C(C)C)ccc1OC`, in experiment [1], the IC50 came out at 15.5 nM.

With `COCCCOc1cc(C[C@@H](C[C@H](N)[C@@H](O)C[C@H](C(=O)NCC(C)(C)Cc2cccc(Cl)c2)C(C)C)C(C)C)ccc1OC`, the IC50 in experiment [1] was 9.8 nM.

Consider `CCN(CC)Cc1cn(CC(C)(C)CNC(=O)[C@@H](C[C@H](O)[C@@H](N)C[C@H](Cc2ccc(OC)c(OCCCOC)c2)C(C)C)C(C)C)nn1`, for which the IC50 in experiment [1] stood at 2.1 nM.

Consider `COCCCOc1cc(C[C@@H](C[C@H](N)[C@@H](O)C[C@H](C(=O)NCC(C)(C)Cc2cccc(OC)c2)C(C)C)C(C)C)ccc1OC`, for which the IC50 in experiment [1] came to 12.3 nM.

As for `COCCCOc1cc(C[C@@H](C[C@H](N)[C@@H](O)C[C@H](C(=O)NCC(C)(C)Cc2cc(F)ccc2F)C(C)C)C(C)C)ccc1OC`, the IC50 in experiment [1] came out at 12.4 nM.

`COCCCOc1cc(C[C@@H](C[C@H](N)[C@@H](O)C[C@H](C(=O)NCC(C)(C)Cc2ccc3ccccc3c2)C(C)C)C(C)C)ccc1OC`: the concentration for half-maximal inhibition (IC50) in experiment [1] came to 11.2 nM.

With `COCCCOc1cc(C[C@@H](C[C@H](N)[C@@H](O)C[C@H](C(=O)NCC(C)(C)Cn2cc(CN3CCOCC3)nn2)C(C)C)C(C)C)ccc1OC`, in experiment [1], the IC50 is 1.1 nM.

Regarding `COCCCOc1cc(C[C@@H](C[C@H](N)[C@@H](O)C[C@H](C(=O)NCC(C)(C)Cc2ccccc2F)C(C)C)C(C)C)ccc1OC`, the IC50 in experiment [1] was determined as 9.2 nM.

In the case of `COCCCOc1cc(C[C@@H](C[C@H](N)[C@@H](O)C[C@H](C(=O)NCC(C)(C)Cc2cccc(F)c2)C(C)C)C(C)C)ccc1OC`, the 50% inhibitory concentration (IC50) in experiment [1] is 9.8 nM.

Take `COCCCOc1cc(C[C@@H](C[C@H](N)[C@@H](O)C[C@H](C(=O)NCC(C)(C)Cn2cc(-c3ccccc3)nn2)C(C)C)C(C)C)ccc1OC`: the IC50 in experiment [1] came to 5 nM.

In the case of `COCCCOc1cc(C[C@@H](C[C@H](N)[C@@H](O)C[C@H](C(=O)NCC(C)(C)C(N)=O)C(C)C)C(C)C)ccc1OC`, in experiment [2], the outcome was Active.

With `COCCCOc1cc(C[C@@H](C[C@H](N)[C@@H](O)C[C@H](C(=O)NCC(C)(C)Cc2ccc(OC(F)(F)F)cc2)C(C)C)C(C)C)ccc1OC`, the concentration for half-maximal inhibition (IC50) in experiment [1] was found to be 13.4 nM.

In the case of `COCCCOc1cc(C[C@@H](C[C@H](N)[C@@H](O)C[C@H](C(=O)NCCc2cccc(OC)c2)C(C)C)C(C)C)ccc1OC`, in experiment [1], the concentration for half-maximal inhibition (IC50) was found to be 7.2 nM.

`COCCCOc1cc(C[C@@H](C[C@H](N)[C@@H](O)C[C@H](C(=O)NCC(C)(C)Cn2cc(C3(O)CCCC3)nn2)C(C)C)C(C)C)ccc1OC`: in experiment [1], the IC50 was 5.2 nM.

Turning to `COCCCOc1cc(C[C@@H](C[C@H](N)[C@@H](O)C[C@H](C(=O)NCC(C)(C)Cc2ccccc2)C(C)C)C(C)C)ccc1OC`, the half-maximal inhibitory concentration (IC50) in experiment [1] worked out at 34 nM.

Regarding `COCCCOc1cc(C[C@@H](C[C@H](N)[C@@H](O)C[C@H](C(=O)NCC(C)(C)Cc2cccnc2)C(C)C)C(C)C)ccc1OC`, the IC50 in experiment [1] was 2.2 nM.

`COCCCOc1cc(C[C@@H](C[C@H](N)[C@@H](O)C[C@H](C(=O)NCC(C)(C)CCOc2ccccc2)C(C)C)C(C)C)ccc1OC`: the half-inhibitory concentration (IC50) in experiment [1] was determined as 8.5 nM.

As for `COCCCOc1cc(C[C@@H](C[C@H](N)[C@@H](O)C[C@H](C(=O)NCC(C)(C)Cc2ccc(OC)cc2)C(C)C)C(C)C)ccc1OC`, in experiment [1], the IC50 was found to be 10.2 nM.

As to `CCCCc1cn(CC(C)(C)CNC(=O)[C@@H](C[C@H](O)[C@@H](N)C[C@H](Cc2ccc(OC)c(OCCCOC)c2)C(C)C)C(C)C)nn1`, the half-inhibitory concentration (IC50) in experiment [1] came to 5.8 nM.

Take `COCCCOc1cc(C[C@@H](C[C@H](N)[C@@H](O)C[C@H](C(=O)NCC(C)(C)Cc2ccncc2)C(C)C)C(C)C)ccc1OC`: the IC50 in experiment [1] stood at 1.5 nM.

Turning to `COCCCOc1cc(C[C@@H](C[C@H](N)[C@@H](O)C[C@H](C(=O)NCC(C)(C)Cc2c(F)cccc2F)C(C)C)C(C)C)ccc1OC`, the IC50 in experiment [1] amounted to 16.1 nM.

For `COCCCOc1cc(C[C@@H](C[C@H](N)[C@@H](O)C[C@H](C(=O)NCCc2ccccn2)C(C)C)C(C)C)ccc1OC`, the IC50 in experiment [1] turned out to be 2.6 nM.

For the compound `COCCCOc1cc(C[C@@H](C[C@H](N)[C@@H](O)C[C@H](C(=O)NCC(C)(C)Cn2cc(C(C)(C)C)nn2)C(C)C)C(C)C)ccc1OC`, the IC50 in experiment [1] is 7 nM.

With `COCCCOc1cc(C[C@@H](C[C@H](N)[C@@H](O)C[C@H](C(=O)NCC(C)(C)Cn2cc(CCO)nn2)C(C)C)C(C)C)ccc1OC.Cl`, the inhibition entry in experiment [3] and in experiment [8] was “inactive” in each case. Moreover, the result in experiment [2] and in experiment [5] was Active. For the same compound, the Activity result was “Dose-dependent effect” in experiment [4] and 40 mmHg in experiment [6]. Moreover, in experiment [7], the Time stood at 14 h. Further, the concentration for half-maximal inhibition (IC50) in experiment [1] amounted to 0.7 nM.

In the case of `COCCCOc1cc(C[C@@H](C[C@H](N)[C@@H](O)C[C@H](C(=O)NCC(C)(C)Cn2cc(CO)nn2)C(C)C)C(C)C)ccc1OC`, in experiment [1], the IC50 was determined as 0.9 nM.
